High-throughput results from PubChem.
Only some compounds are listed: those with a hit (about 8.9% of all), similar ones and a draw of the others.
Dynein transport: dynein cargo transport inhibition | 3617.4 mouse cells, GR-EGFP nuclear translocation imaging; test concentration mostly 20 µM; stimulated with dexamethasone, 1 µM; hits give low values | z-score, hits read low | hit rate 0.47% among 220,000 | AID 1381;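 active = plate z-score of nuclear minus cytoplasmic receptor signal below a set negative limit, without overly bright fluorescence or cell loss, cut at about -3.5 in these data, passing the limit was not always enough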;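 note: z-score of nuclear minus cytoplasmic ring GR-EGFP intensity difference per well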
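Schedule: 48 h induction, then 1 h compound, then 30 min agonist, 37 °C. Buffer or medium: tetracycline-free induction medium containing charcoal-stripped FBS. Reagent: 1.0 µM final dexamethasone stimulus. Evaluation: nuclear versus cytoplasmic GR-EGFP signal, averaged per well. Signal: high-content fluorescence imaging after fixation.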
HSV replic up: increases HSV replication in cells | AID 1956 | hit rate 0.005% among 220,000 | maximum fold increase | HSV replication augmentation in cells, fold increase; in the data active = maximum fold increase above about 1.5; tested in PC3 cells
Lmaj promast: inhibitors of Leishmania major promastigote growth; Leishmania major promastigotes, resazurin fluorescence viability; AID 1063; inhibition, % at 10 µM; hit rate 9% among 200,000; in the data active = inhibition above about 50%;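 note: promastigotes grown with compound for 44 hours at 28 °C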
MT stabilizer: stabilizes microtubules in HeLa cells. HeLa tubulin immunostaining HCS, 24 h; share of cells brighter than vehicle mean+2SD. % tubulin-high responders, % at 10 µM. hit rate 0.83% among 200,000;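 active = plate Z-score above 3 for both tubulin-high and condensed-nucleus cell shares, with cell loss under 80%, at 10 µM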;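 note: anti alpha tubulin signal scored within the nucleus-defined area of each cell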
b-catenin transl: modulators of beta-catenin nuclear translocation; HeLa beta-catenin nuclear translocation, immunofluorescence imaging; hit rate 0.3% among 190,000; nuclear translocation activity, % at 5 µM;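 active = nuclear translocation activity above 50% at 5 µM, with a well cell count of 50 or more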;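 note: per-cell ratio of nuclear to cytoplasmic median beta-catenin stain intensity; plate controls were DMSO negative control for no effect and GSK-3 inhibitor IX positive control for full effect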
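Read-out: Nuclear/cytoplasmic beta-catenin signal ratio, % activation | Assay system: Human HeLa cell line | Times: 24 h compound exposure at 37°C, 5% CO2 | Signal: Fluorescence imaging of beta-catenin antibody stain plus DAPI | Dosing: 5 µM primary, 0.02–20 µM confirmation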
The depositor's hits bear a star; i = inactive; · = not tested or not shown.

SMILES | Dynein transport | HSV replic up | Lmaj promast | MT stabilizer | b-catenin transl
CC(=O)Nc1cccc(C(=O)N/N=C/c2ccccc2F)c1 | 1.3 | i | 83* | 4 | 1
CCCCc1ccc(S(=O)(=O)NCCc2ccncc2)cc1 | -0.18 | i | 84* | 5 | -1
Cc1ccc(Nc2nc(NCCCN3CCOCC3)nc(N)c2[N+](=O)[O-])cc1 | 2 | i | 51* | 3 | 2
COc1ccc(OC)c(N/C(=N/c2nc(C)cc(C)n2)NC(C)=O)c1 | -0.91 | i | · | · | 1
OC(CN1c2ccccc2Sc2ccccc21)Cn1nnc2ccccc21 (centres undefined) | 1.4 | i | 48 | 3 | -1
COc1ccc(C(=O)NC(=S)Nc2ccccc2N2CCCCC2)cc1[N+](=O)[O-] | -0.35 | i | 99* | 0 | 0
COc1cc(OC)cc(-c2nc3ccccc3c(=O)o2)c1 | 0.48 | i | -1 | 3 | 0
OCCC1CN(Cc2cnc(N3CCOCC3)s2)CCN1C1CCCC1 (centres undefined) | -0.77 | i | -1 | 2 | -3
COC(=O)[C@@]1(Cc2ccc(F)cc2)[C@H]2c3cc(C(=O)N(C)C)n(CCc4ccc(OC)c(Br)c4)c3C[C@H]2CN1C(=O)c1ccccc1 | -1.2 | · | 45 | 5 | -3
CCC(c1nnnn1CS(=O)(=O)c1ccc(C)cc1)N1CCN(c2nc3ccccc3s2)CC1 (centres undefined) | 0.65 | i | 98* | 2 | -2
Cc1ccc(S(=O)(=O)Cn2nnnc2CN2CCN(C(=O)c3ccco3)CC2)cc1 | 0.19 | · | -2 | 4 | -2
CCC(CC)c1nc(C#N)c(NCc2ccccc2)o1 | 1.6 | i | 6 | 15* | 4
COc1ccc(C(=O)NCc2ccccn2)cc1[N+](=O)[O-] | -0.58 | i | -1 | 5 | 0
CCOC(=O)c1c(NC(=O)CCC(=O)N2CCOCC2)sc2c1CC(C)(C)OC2 | 0.49 | i | 97* | 2 | 0
O=C(NNC(=S)Nc1ccc(Cl)cc1)c1cccs1 | 0.14 | i | -5 | 2 | 0
Cc1onc(-c2c(Cl)cccc2Cl)c1C(=O)NCCCN1CCOCC1 | 0.51 | i | 88* | 4 | 0
CCN1C(=O)/C(=C\N2CCCCCC2)SC1=S | -0.76 | i | 13 | 7 | 1
COc1ccc(N2C(=O)CC(C#N)=C2N)cc1 | 0.1 | i | -8 | 2 | -2
Cc1cc(NC(=O)CCC(=O)N(Cc2cccs2)C(C(=O)NC2CCCC2)c2ccccc2)no1 (centres undefined) | -0.014 | i | 94* | 6 | 0
COc1cc(CNC2CCCC2)cc(Cl)c1OCc1ccccc1Cl | 0.43 | i | 100* | 4 | 12
O=C(COC(=O)C1CCN(S(=O)(=O)c2ccccc2)CC1)NC(=O)c1ccc(OC(F)F)cc1 | -0.39 | i | 57* | 2 | 0
CCOC(=O)C1C(c2cccs2)NC(=O)NC1(O)C(F)(F)F (centres undefined) | -0.16 | i | -6 | 2 | -1
CCOC(=O)/C=c1\s/c(=C\c2c(OC)ccc3ccccc23)c(=O)n1CC(=O)NCC1CCCO1 (centres undefined) | -0.8 | · | 38 | 14 | 190*
CCN(c1ccccc1)S(=O)(=O)c1ccc(NC(=S)NC(=O)c2cccs2)cc1 | -0.68 | i | 85* | 1 | -1
COc1ccc(C(=O)c2cc([N+](=O)[O-])ccc2N2CCN(C)CC2)cc1 | 2 | i | 6 | 14* | 74*
SMILES | Dynein transport | HSV replic up | Lmaj promast | MT stabilizer | b-catenin transl
O=C(CCC1CCCCC1=O)c1ccccc1 (centres undefined) | 0.18 | · | -2 | 4 | -4
CCCCNC(=S)NCc1ccc2c(c1)cc(C)n2C | -0.46 | i | -6 | 3 | -4
Cc1ccc(NC(=O)c2nnn(-c3cc(C)cc(C)c3)c2N)cc1 | -0.41 | i | 14 | 3 | 0
Cc1ccc(S(=O)(=O)/N=C2/NC(=O)/C(=C/c3ccc(Br)o3)S2)cc1 | -0.59 | i | 51* | 3 | 0
CCOc1ccc(C(=O)NC(=S)NC2CCCC2)cc1[N+](=O)[O-] | -0.29 | i | 58* | 3 | ·
Cc1ccc(C)c(NC(=O)c2ccccc2NS(=O)(=O)c2cc([N+](=O)[O-])ccc2C)c1 | -0.36 | i | 63* | 4 | 1
Cc1ccc(-n2ncc3c(NCc4ccccn4)ncnc32)c(C)c1 | -0.3 | i | -6 | 1 | -3
Cc1ccc(S(C)(=O)=O)cc1S(=O)(=O)Nc1ccccc1 | -1.2 | i | 50* | 3 | 0
CC1=C(C(=O)OCc2ccc3c(c2)OCO3)C(c2ccccc2)NC(=O)N1 (centres undefined) | 0.24 | i | 19 | 22 | 7
CCCOc1ccc(C(=O)NCCC(=O)NCCCC(=O)OCC)cc1 | 1.4 | i | -2 | 4 | -6
COc1cccc(-c2cc(=O)c3cc(NC(=O)c4ccccc4)ccc3[nH]2)c1 | -0.095 | i | -3 | 15 | ·
COc1ccc(C(=O)c2ccc(N3CCOCC3)cc2)c(OC)c1 | 0.38 | i | -4 | 4 | 6
CCOc1ccc(N2C(=O)CC(Sc3nnnn3-c3ccccc3)C2=O)cc1 (centres undefined) | -3.2 | i | 1 | 2 | -2
COc1ccc2[nH]c(=O)c(CN(Cc3cccs3)Cc3nnnn3C(C)(C)C)cc2c1 | -0.01 | i | 99* | 3 | -1
O=C(CCCCCN1C(=O)CCC1=O)Nc1ncn[nH]1 | -0.94 | i | -3 | 4 | ·
CCOC(=O)c1sc(NC(=O)c2ccc(C)s2)cc1C | 0.41 | i | 4 | 3 | 0
Cc1ccc2nc(-c3ccc(NC(=O)CCS(=O)(=O)c4ccccc4)cc3)sc2c1 | -0.47 | i | 0 | 2 | 3
Cc1ccccc1C(=O)NC(=S)Nc1ccc(S(=O)(=O)N(C)c2ccccc2)cc1 | -0.13 | i | 100* | 2 | 0
CC(=O)NC(CCS(C)(=O)=O)C(=O)Nc1cc(C)on1 (centres undefined) | 0.74 | i | -3 | 5 | -3
CC(C)N(CC(N)=O)C(=O)c1sc2cc(F)ccc2c1Cl | 0.26 | i | -1 | 3 | 2
CCCCCCn1c(CN2CCCCC2CC)nc2c1c(=O)n(C)c(=O)n2C (centres undefined) | 1.1 | i | 60* | 2 | -1
C=C(C)C1CC=C(C)/C(=N/NC(=O)c2ccccc2[N+](=O)[O-])C1 (centres undefined) | -0.99 | i | 63* | 2 | -4
O=C(NCCC1=CCCCC1)c1ccc(CN2CCOCC2)cc1 | 0.87 | i | 81* | 4 | 1
Cc1cc(Cl)c(OCCCNCc2ccccc2)c(Br)c1 | -0.72 | i | 84* | 2 | -1
CCN1CCN(C(=S)Nc2cccc([N+](=O)[O-])c2)CC1 | -0.7 | i | -5 | 8 | 2
COc1ccc(-c2ccc(=O)n(CC(=O)Nc3ccc4c(c3)OCCO4)n2)cc1 | -0.7 | i | -5 | 4 | 0
Cc1onc(-c2ccccc2)c1C(=O)N/N=C/c1cc2c(cc1Br)OCO2 | -0.28 | i | 100* | 4 | ·
